eIF2B yeast act: modulators of yeast eIF2B activity. 0.91% of 27,000 active. inhibition, % at 25 µM (by protocol). AID 688. S. cerevisiae eIF2B-epsilon R284H, GCN4-lacZ luminescence;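 active means mutant luminescence inhibited past about 50% while wild type luminescence and mutant growth stay under set limits, limit read from the data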
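System: Yeast eIF2B-epsilon R284H mutant carrying GCN4–beta-galactosidase fusion | Read-out basis: Percent inhibition, luminescence and growth | Compound: 25 µM single dose | Times: 16 h at 30 °C exposure | Measured by: Luminescence and A595 | Buffer or medium: YPD medium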
Of the large screens only hits and unclear results are named; the others gave an inactive call. The full list was thinned out, with hits kept by preference.

COc1cccc(CSc2nnc(-c3ccco3)n2C)c1	none
COc1ccc2cc(CN(CC3CCCO3)S(=O)(=O)c3ccccc3Cl)c(=O)[nH]c2c1 (stereo not given)	none
O=C(NC1CCCCC1)Nn1c(-c2ccccc2)nc2ccccc2c1=O	none
COc1ccccc1-n1c(C)cc(C=O)c1C	none
Cc1nnc(N2CCN(C)CC2)c2nn(-c3ccc(Cl)cc3)c(C)c12	none
CCCNC(=O)COc1ccc(S(=O)(=O)Nc2ccc(C)cc2)cc1	none
C=CCOC(=O)C1=C(C)Nc2nnnn2C1c1ccc(OC)cc1OC (stereo not given)	none
C=CCN1C(=NC(=O)CC)SC2CS(=O)(=O)CC21 (stereo not given)	none
Nc1nc(C2CC2)c(Sc2sc(N)nc2C2CC2)s1	none
Cc1ccc(Nc2nc3c(c(=O)[nH]c(=O)n3C)n2Cc2ccc(F)cc2)cc1	none
COc1ccc(S(=O)(=O)CCC(=O)N2c3ccccc3CC2C)cc1 (stereo not given)	eIF2B yeast act 56
CCOc1ccc(C2C(C#N)=C(N)SC(N)=C2C#N)cc1OC	none
CCN(CC)CCn1c(NCc2cc(OC)ccc2OC)nc2ccccc21	none
CCOC(=O)c1sc2nc(SCC#N)n(CCCN3CCCC3=O)c(=O)c2c1C	none
Cc1cc(NC(=O)CN2CCOCC2)n(-c2nc3ccccc3s2)n1	none
CCCCn1c(=O)n(C)c(=O)c2c3c(sc21)COC(C)(C)C3	none
COc1cccc(CNCCSc2nnnn2C)c1OC	none
COC(=O)Cc1c(C)nc2nc(NCc3cccc([N+](=O)[O-])c3)[nH]n2c1=O	none
O=C(CN(CC1CCCO1)C(=O)CCC(=O)Nc1ccccn1)NCc1ccccc1 (stereo not given)	none
CCOC(=O)c1nnn(-c2nc(N3CCCC3)nc(N3CCCC3)n2)c1-c1ccccc1	none
Cc1ccc(N(C)C(=O)N2CCN(S(=O)(=O)c3c(C)cc(C)cc3C)CC2)cc1	none
COc1ccccc1NC(=O)CSc1nnc(-c2ccco2)o1	none
CC1Cc2ccccc2N1C(=O)CN1CCc2ccccc2C1 (stereo not given)	none
Cc1cccc(NC(=O)Cc2coc3ccc4ccccc4c23)n1	none
COc1ccc(Nc2nc(N3CCCCC3)nc3ccccc23)c(OC)c1	none
c1ccc2c(N3CCCC3)nc(-c3ccncc3)nc2c1	none
COc1cccc(-c2nc(NCc3ccco3)c3ccccc3n2)c1O	none
Cc1nn2c(C)c(C(=O)Nc3ccccc3)cnc2c1C#N	none
O=C(COc1ccc(-c2ccccc2)cc1)N1CCN(S(=O)(=O)Cc2ccccc2)CC1	none
CCOC(=O)CSc1nnc2n(C3CCCCC3)c(=O)c3c4c(sc3n12)CCCC4	none
CCCC(=O)N1CCN(C2=NS(=O)(=O)c3ccccc32)CC1	none
Cc1ccc(OCCCC(=O)Nc2ccc3c(c2)OCO3)cc1	none
CC1=CCC2C(=O)N(c3ccc(C(=O)N4CCCCCC4)cc3)C(=O)C2C1 (stereo not given)	none
O=C(CCn1cccc1)NCCc1ccc(Cl)cc1	none
COc1ccc(CNC(=O)C(c2ccc(C)o2)N(Cc2cccs2)C(=O)Cc2cccs2)cc1 (stereo not given)	none
Cc1occc1C(=O)Nc1ccc(Br)cc1F	none
CCN1CCN(c2cc(-c3ccccc3)nc3cc(-c4cccc(F)c4)nn23)CC1	eIF2B yeast act 53
CCOn1c(-n2nc(C)cc2C)nc2ccccc2c1=O	none
CCOC(=O)c1ccc(S(=O)(=O)N2CCN(C)CC2)cc1	none
c1ccc(Cc2nc3ccccc3o2)cc1	none
COc1ccc(C(=S)N2CCNCC2)cc1	none
COc1ccc(N/C=C(\C#N)c2nc3ccccc3n2C)c(OC)c1	eIF2B yeast act 58
N#C/C(C(=O)Oc1ccccc1)=C1/Nc2ccccc2-c2ccccc21	none
COc1ccc(/C=N/N=C2/NC(=O)C(c3ccccc3)(c3ccccc3)S2)cc1	none
CC(C)COP(=O)(c1ccc(N(C)C)cc1)C(O)c1ccccn1 (stereo not given)	none
Cc1ccc2c(c1)cc(CN(Cc1cccnc1)C(=O)NCc1ccccc1)c1nnnn12	none
CCOc1ccc(N2C(=O)CN=C2Nc2ccccc2F)cc1	none
CC(C)C(=O)N1CCN(C2=NS(=O)(=O)c3ccccc32)CC1	eIF2B yeast act 53.2
O=C(Cn1c(=O)n(Cc2ccco2)c(=O)c2c3c(sc21)CCCCC3)c1ccccc1	none
CCOC(=O)N1CCN(C(=O)c2ccc(C)c(S(=O)(=O)Nc3ccccc3)c2)CC1	none
COc1ccc(Cl)cc1-n1c(N)c(C(N)=O)sc1=S	eIF2B yeast act 52.8
CC1(C)Cc2c(sc3c2c(=N)n(Cc2ccco2)c(=O)n3Cc2ccc(F)cc2)CO1	eIF2B yeast act 57
CCOc1ccccc1NC(=O)CSc1nc2cccnc2n1C	none
CC(C)C1Oc2ccccc2N(CC(=O)N(Cc2ccccn2)CC2CCCO2)C1=O (stereo not given)	eIF2B yeast act 59
Cc1cc(-c2nn3c(C)nnc3s2)ccc1NC(=O)C(C)(C)C	none
CC1CCCCN1c1nc2nonc2nc1N1CCCCC1C (stereo not given)	none
CC(C)CNC(=O)c1cc2nc(C3CC3)cc(C(F)(F)F)n2n1	eIF2B yeast act 56.8
CCC(CC)C(=O)N=C1SC2CS(=O)(=O)CC2N1CCc1ccc(OC)cc1 (stereo not given)	none
O=C(Nc1ccc2c(c1)OCO2)c1cccc(F)c1	none
Cc1ccc(-n2c(N)c(C(N)=O)sc2=S)c(C)c1	none
O=C(CSc1nnc(-c2ccco2)o1)NC(=O)Cc1ccccc1	none
CCOC(=O)c1nn(-c2cccc(Cl)c2)c2nc(CC(C)C)c(C#N)c(=O)n12	eIF2B yeast act 50
Cc1ccccc1C(=O)Nc1ccc(S(=O)(=O)N2CCN(C)CC2)cc1	none
Cc1cc(C)n(-c2cc(=O)n(C)c(=O)n2C)n1	eIF2B yeast act 51
N#CC1=C(N)N2C(=C(C#N)C1c1ccccc1)Sc1ccccc12 (stereo not given)	none
CC1CCCN(CC(O)CN)C1 (stereo not given)	none
CCOC(=O)C1=C(C)NC(SCc2cc(=O)[nH][nH]2)=C(C#N)C1c1cccs1 (stereo not given)	eIF2B yeast act 56
O=C(OC(C(=O)NC1CCCC1)c1ccncc1)C1=Cc2ccccc2OC1 (stereo not given)	none
Cn1c(=O)n(CCc2ccccc2)c(=O)c2c1nc1n2CCN1c1ccccc1	none
CCc1nc(SCC(=O)N2CCN(C(=O)c3ccco3)CC2)c2c3c(sc2n1)CCCC3	none
CCCCn1c(SCC(=O)NCc2ccco2)nc2ccc(N3CCOCC3)cc2c1=O	none
Cc1ccnc(NC(=O)CCC(=O)N(CC(=O)NC2CCCCC2)CC2CCCO2)c1 (stereo not given)	none
CCCNC(=O)N1CCC(C(=O)c2cccc(F)c2)CC1	none
CC(C)Oc1ccc(C(=O)N(Cc2ccco2)C2CCS(=O)(=O)C2)cc1 (stereo not given)	none
C=CCNc1nc(-c2cccc(OC)c2O)nc2ccccc12	eIF2B yeast act 57.0
O=C(CCNS(=O)(=O)c1cccc2nonc12)NCc1cccs1	none
Cc1nc(N2CCN(c3ccccc3)CC2)c2c3c(sc2n1)CCC3	none
CCOC(=O)c1c(N)nn(C(=O)C(C)C)c1-c1ccc(OC)cc1	none
O=C(NCC1c2ccccc2CCN1C(=O)CN1C(=O)c2ccccc2C1=O)C1CCCCC1 (stereo not given)	none
CC(C)=CC(=O)Nc1ccc2c(c1)OCO2	eIF2B yeast act 54
CCOc1ccc(C2C(C#N)=C(N)N3C(=C2C#N)Sc2ccccc23)cc1 (stereo not given)	eIF2B yeast act 54
Cc1ccc2c(c1)N(CCC(=O)NC(C)C)C(=O)CO2	none
CCCCCn1c(SCC(=O)OCC)nc2cc(C(=O)NCc3ccco3)ccc2c1=O	eIF2B yeast act 56.1
COCCNC(=O)c1ccc2c(=O)n(Cc3ccco3)c(SCC(=O)NC3CCCC3)nc2c1	none
CCC(=O)N(Cc1cc(=O)[nH]c2ccccc12)c1cccc(C)c1	eIF2B yeast act 51.2
Cc1ccc2nc(N3CCN(Cc4nnnn4Cc4ccccc4)CC3)c(C#N)cc2c1	none
Cc1ccc(CN(CC2CCCO2)C(=O)CN2C(=O)C(C(C)C)Oc3ccccc32)o1 (stereo not given)	eIF2B yeast act 59
COCCN1CCN(c2c3c(nc4cc(-c5cccc(F)c5)nn24)CCC3)CC1	none
CCCSC1=C(C#N)C(c2cccs2)C(C(=O)Nc2ccccc2)=C(C)N1 (stereo not given)	none
